# Assay results: paper PMC5548977 (ESMO Open, 2017)
# Columns and labels:
# [1] = tested on: patients with advanced solid tumours; assay: Phase I dose-escalation study: adverse events, dose-limiting toxicities, MTD; format: in vivo, human
# Outline: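 Dosing was intravenous on days 1, 8 and 15 every 28 days, with dose by BSA (actual weight) recalculated each cycle. Escalation started at 20 mg/m2 with one patient per level, doubling until ≥grade 2 toxicity, then 3+3, across nine cohorts up to 780 mg/m2, with an expansion cohort at MTD. Dexamethasone 10 mg IV plus IV 5-HT antagonist premedication was recommended. AEs/DLTs were graded by NCI CTCAE V.3.0 and followed 30 days post-treatment.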
# [2] = Pharmacokinetics: total ruthenium in plasma by ICP-MS, cycle 1; format: in vivo, human
# Outline: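 Cycle 1 plasma was taken on days 1, 2 and 8, pre-infusion and at 15 min, 30 min, 1, 2, 4, 6–8, 10–12 and 24 hours post-infusion, plus pre-dose day 8. Total ruthenium (free and bound) was measured by ICP-MS. Drug was reconstituted in normal saline and given intravenously over 30 min (<500 mL) or 60–90 min (>500 mL). Parameters were derived from concentration–time data and summarised descriptively.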
# [3] = tested on: advanced solid tumours; assay: Anti-tumour activity, tumour response by CT; format: in vivo, human
# Outline: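 Adult patients with refractory advanced solid tumours got intravenous infusions on days 1, 8 and 15 of 28-day cycles, at 20–780 mg/m2. CT response assessment was done at baseline and every two cycles per RECIST V.1.1. Disease control was defined as CR, PR or SD. Evaluable patients had at least one response assessment. Treatment continued until confirmed PD. Analysis was descriptive.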
# [4] = tested on: GRP78; conditions: tumour cells; independent preclinical studies; cited from earlier work
# [5] = tested on: drug-resistant PDAC cells; conditions: cited from earlier work
# [6] = tested on: metastatic osteosarcoma cells; conditions: ex vivo lung metastases model; cited from earlier work
# [7] = in vitro, combination with different classes of cancer drugs; ref 23 24; cited from earlier work
# [8] = ref 9 10, cited from earlier work
# [9] = 10 patients with disease control
# [10] = efficacy-evaluable population (n=38)
compound,measurement,setting,value
"[Cl][Ru-]([Cl])([Cl])[Cl].[Na+].c1ccc2[nH]ncc2c1.c1ccc2[nH]ncc2c1 [IT-139, sodium trans-(tetrachlorobis(1H-indazole)ruthenate(III))]","Any adverse event, patients",[1]; 20 mg/m^2 (n=1),1
same,"Maximum severity of adverse event Grade 1, patients",[1]; 20 mg/m^2 (n=1),1
same,"Related adverse event (related to study drug as assessed by the investigator), patients",[1]; 20 mg/m^2 (n=1),1
same,"Any adverse event, patients",[1]; 40 mg/m^2 (n=1),1
same,"Maximum severity of adverse event Grade 2, patients",[1]; 40 mg/m^2 (n=1),1
same,"Related adverse event (related to study drug as assessed by the investigator), patients",[1]; 40 mg/m^2 (n=1),1
same,"Any adverse event, patients",[1]; 80 mg/m^2 (n=1),1
same,"Maximum severity of adverse event Grade 1, patients",[1]; 80 mg/m^2 (n=1),1
same,"Related adverse event (related to study drug as assessed by the investigator), patients",[1]; 80 mg/m^2 (n=1),1
same,"Any adverse event, patients",[1]; 160 mg/m^2 (n=1),1
same,"Maximum severity of adverse event Grade 1, patients",[1]; 160 mg/m^2 (n=1),1
same,"Related adverse event (related to study drug as assessed by the investigator), patients",[1]; 160 mg/m^2 (n=1),1
same,"Any serious adverse event, patients",[1]; 320 mg/m^2 (n=7),4
same,"Discontinued treatment due to adverse event, patients",[1]; 320 mg/m^2 (n=7),1
same,"Maximum severity of adverse event Grade 1, patients",[1]; 320 mg/m^2 (n=7),1
same,"Maximum severity of adverse event Grade 2, patients",[1]; 320 mg/m^2 (n=7),3
same,"Maximum severity of adverse event Grade 3, patients",[1]; 320 mg/m^2 (n=7),3
same,"Maximum severity of adverse event ≥ Grade 3, patients",[1]; 320 mg/m^2 (n=7),3
same,"Related adverse event (related to study drug as assessed by the investigator), patients",[1]; 320 mg/m^2 (n=7),7
same,"Related serious adverse event, patients",[1]; 320 mg/m^2 (n=7),1
same,"Any adverse event, patients",[1]; 420 mg/m^2 (n=5),5
same,"Any serious adverse event, patients",[1]; 420 mg/m^2 (n=5),1
same,"Discontinued treatment due to adverse event, patients",[1]; 420 mg/m^2 (n=5),2
same,"Maximum severity of adverse event Grade 1, patients",[1]; 420 mg/m^2 (n=5),1
same,"Maximum severity of adverse event Grade 2, patients",[1]; 420 mg/m^2 (n=5),2
same,"Maximum severity of adverse event Grade 3, patients",[1]; 420 mg/m^2 (n=5),2
same,"Maximum severity of adverse event ≥ Grade 3, patients",[1]; 420 mg/m^2 (n=5),2
same,"Related adverse event (related to study drug as assessed by the investigator), patients",[1]; 420 mg/m^2 (n=5),4
same,"Any adverse event, patients",[1]; 500 mg/m^2 (n=3),3
same,"Maximum severity of adverse event Grade 1, patients",[1]; 500 mg/m^2 (n=3),1
same,"Maximum severity of adverse event Grade 2, patients",[1]; 500 mg/m^2 (n=3),2
same,"Related adverse event (related to study drug as assessed by the investigator), patients",[1]; 500 mg/m^2 (n=3),2
same,"Any serious adverse event, patients",[1]; 625 mg/m^2 (n=18),6
same,"Discontinued treatment due to adverse event, patients",[1]; 625 mg/m^2 (n=18),2
same,"Maximum severity of adverse event Grade 1, patients",[1]; 625 mg/m^2 (n=18),4
same,"Maximum severity of adverse event Grade 2, patients",[1]; 625 mg/m^2 (n=18),4
same,"Maximum severity of adverse event Grade 3, patients",[1]; 625 mg/m^2 (n=18),9
same,"Maximum severity of adverse event Grade 5, patients",[1]; 625 mg/m^2 (n=18),1
same,"Maximum severity of adverse event ≥ Grade 3, patients",[1]; 625 mg/m^2 (n=18),10
same,"Related serious adverse event, patients",[1]; 625 mg/m^2 (n=18),1
same,duration of QTc prolongation after infusion,[1]; 780 mg/m^2,up to 10 hours
same,"Any adverse event, patients",[1]; 780 mg/m^2 (n=9),9
same,"Any serious adverse event, patients",[1]; 780 mg/m^2 (n=9),4
same,"Maximum severity of adverse event Grade 1, patients",[1]; 780 mg/m^2 (n=9),1
same,"Maximum severity of adverse event Grade 2, patients",[1]; 780 mg/m^2 (n=9),4
same,"Maximum severity of adverse event Grade 3, patients",[1]; 780 mg/m^2 (n=9),3
same,"Maximum severity of adverse event Grade 5, patients",[1]; 780 mg/m^2 (n=9),1
same,"Maximum severity of adverse event ≥ Grade 3, patients",[1]; 780 mg/m^2 (n=9),4
same,"Related adverse event (related to study drug as assessed by the investigator), patients",[1]; 780 mg/m^2 (n=9),9
same,"Related serious adverse event, patients",[1]; 780 mg/m^2 (n=9),2
same,overall tolerability,[1]; 20 to 780 mg/m^2,well tolerated
same,cumulative toxicity,[1]; across dose levels,no evidence of cumulative toxicity
same,drug-related renal toxicity,[1]; all dose levels,no evidence of drug-related renal toxicity
same,MTD (maximum-tolerated dose),"[1]; i.v. infusion days 1, 8 and 15 every 28 days",625 mg/m^2
same,effect on platelets or white blood cells,[1]; in vivo,no effect on platelets or white blood cells
same,patients with an AE that led to treatment discontinuation,"[1]; n=46, all dose levels",11%
same,PR prolongation,"[1]; no control group, chance effect not excluded",evidence for PR prolongation
same,Creatine clearance,"[1]; over time, all dose levels",stable over time and across all dose levels
same,serum discolouration at blood draw,"[1]; three patients (four blood draws), without any clinical correlates","discoloured serum, green in colour"
same,"Any serious adverse event, patients",[1]; total patients (n=46),15
same,"Discontinued treatment due to adverse event, patients",[1]; total patients (n=46),5
same,"Maximum severity of adverse event Grade 1, patients",[1]; total patients (n=46),11
same,"Maximum severity of adverse event Grade 5, patients",[1]; total patients (n=46),2
same,"Maximum severity of adverse event ≥ Grade 3, patients",[1]; total patients (n=46),19
same,"Related serious adverse event, patients",[1]; total patients (n=46),4
same,mean half-life (t1/2),"[2]; across dose levels, may not represent true terminal half-life",113 h
same,pharmacokinetic linearity,[2]; across the dose range evaluated (20-780 mg/m^2),first-order linear pharmacokinetics
same,dose dependence of PK parameters,[2]; in vivo,increased proportionally with dose
same,mean total clearance (CLtotal),[2]; in vivo,164 mL/h
same,percentage of the administered dose excreted in the urine (mean),[2]; in vivo,1.14%
same,patients with target lesion size reductions,[3]; 8 of 38 efficacy-evaluable patients,21%
same,median duration of disease control,[3]; [9],9 weeks
same,range of duration of disease control,[3]; [9],1–98 weeks
same,duration of SD from initiation of therapy until PD,[3]; carcinoid patient continued on compassionate use protocol,54 weeks
same,number of patients with PR,[3]; [10],1
same,number of patients with SD,[3]; [10],9
same,disease control in patients with carcinoid neuroendocrine tumours,[3]; one PR and two SDs,three of five patients had disease control
same,single-agent anti-tumour activity,"[3]; weekly i.v. days 1, 8 and 15 of every 28-day cycle",modest anti-tumour activity
same,effect on stress induction of GRP78,[4],suppressing the stress induction of GRP78 in tumour cells
same,effect on GRP78 chemoresistance,[5]; PDAC model,inhibits GRP78 chemoresistance
same,sensitivity to cytotoxic drugs,"[5]; in combination with gemcitabine, drug-resistant PDAC cells",sensitivity to cytotoxic drugs was restored
same,tumour burden,[6],decrease in tumour burden after treatment
same,synergy in combination,[7],marked synergy
imidazolium-(trans-DMSO-imidazole-tetrachlororuthenate) [NAMI-A],tolerability,"[8]; monotherapy, clinic trials",moderately tolerated
same,activity in combination,[8]; phase I/II combination study with gemcitabine,less activity in combination than with gemcitabine therapy alone
